Source: ChEMBL document CHEMBL1130166, “Synthesis and pharmacological characterization of 3-[2-((3aR,9bR)-cis-6-methoxy-2,3,3a,4,5,9b-hexahydro-1H-benz[e] isoindol-2-yl)ethyl]pyrido-[3',4':4,5]thieno[3,2-d]pyrimidine-2,4 (1H,3H)-dione (A-131701): a uroselective alpha 1A adrenoceptor antagonist for the symptomatic treatment of benign …” (J Med Chem, 1997)

Tests used:
[1] = target: T1, 5-hydroxytryptamine receptor 1F (Rattus norvegicus, UniProt P30940); assay: Binding affinity against 5-hydroxytryptamine 1 receptor using [3H]5-HT as radioligand
T1 sequence (P30940 whole entry): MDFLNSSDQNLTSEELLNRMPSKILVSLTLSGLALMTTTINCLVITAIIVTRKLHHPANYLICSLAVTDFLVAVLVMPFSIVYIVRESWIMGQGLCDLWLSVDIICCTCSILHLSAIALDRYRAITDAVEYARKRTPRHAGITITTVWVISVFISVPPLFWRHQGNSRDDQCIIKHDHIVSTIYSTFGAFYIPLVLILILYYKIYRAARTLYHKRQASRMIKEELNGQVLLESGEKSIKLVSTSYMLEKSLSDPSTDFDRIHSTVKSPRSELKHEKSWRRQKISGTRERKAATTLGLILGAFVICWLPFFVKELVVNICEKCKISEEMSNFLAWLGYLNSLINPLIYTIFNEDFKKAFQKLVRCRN

[2] = target: 5-hydroxytryptamine receptor 2A (Bos taurus, UniProt Q75Z89); assay: Binding affinity against 5-hydroxytryptamine 2 receptor using [3H]ketanserin as radioligand
Sequence of 5-hydroxytryptamine receptor 2A (Q75Z89 whole entry): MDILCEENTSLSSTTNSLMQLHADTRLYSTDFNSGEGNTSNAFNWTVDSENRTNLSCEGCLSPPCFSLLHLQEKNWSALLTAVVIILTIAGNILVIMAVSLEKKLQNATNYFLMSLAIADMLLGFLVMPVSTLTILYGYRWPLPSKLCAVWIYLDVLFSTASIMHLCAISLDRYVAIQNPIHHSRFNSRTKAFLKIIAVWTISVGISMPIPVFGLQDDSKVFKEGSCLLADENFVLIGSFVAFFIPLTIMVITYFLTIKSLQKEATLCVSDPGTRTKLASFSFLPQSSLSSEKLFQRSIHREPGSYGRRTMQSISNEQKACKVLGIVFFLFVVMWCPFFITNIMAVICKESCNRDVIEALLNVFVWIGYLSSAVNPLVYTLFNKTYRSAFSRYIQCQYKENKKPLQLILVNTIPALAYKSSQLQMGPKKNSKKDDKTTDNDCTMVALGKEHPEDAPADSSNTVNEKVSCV

[3] = target: T2, Alpha-1D adrenergic receptor (Rattus norvegicus, UniProt P23944); assay: In vitro antagonism against Alpha-1D adrenergic receptor using phenylephrine (PE) challenge in rat aorta; format: functional, tissue-based; conditions: read-out: pA2 (converted)
T2 sequence (P23944 whole entry): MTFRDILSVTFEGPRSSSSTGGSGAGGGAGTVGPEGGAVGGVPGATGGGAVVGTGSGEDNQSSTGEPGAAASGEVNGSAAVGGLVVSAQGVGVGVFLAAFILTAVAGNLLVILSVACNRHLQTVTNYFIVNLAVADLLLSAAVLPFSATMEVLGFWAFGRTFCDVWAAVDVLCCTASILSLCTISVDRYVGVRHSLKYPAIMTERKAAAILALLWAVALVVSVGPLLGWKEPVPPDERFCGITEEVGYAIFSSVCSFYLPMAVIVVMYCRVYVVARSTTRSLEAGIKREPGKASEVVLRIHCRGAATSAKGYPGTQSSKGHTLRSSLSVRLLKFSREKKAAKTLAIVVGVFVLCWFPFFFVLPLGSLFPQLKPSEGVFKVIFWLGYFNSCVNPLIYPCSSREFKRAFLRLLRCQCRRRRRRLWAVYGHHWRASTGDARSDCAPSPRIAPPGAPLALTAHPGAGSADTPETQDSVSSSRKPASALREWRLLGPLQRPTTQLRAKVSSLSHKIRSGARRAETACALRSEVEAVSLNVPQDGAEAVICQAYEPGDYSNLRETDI
Method in brief: (§1)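 Agonist concentration-response curves were run on the isolated tissue, then repeated in the presence of increasing concentrations of antagonist. pA2 was obtained by Schild analysis.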

[4] = target: T3, Alpha-1B adrenergic receptor (Rattus norvegicus, UniProt P15823); assay: In vitro antagonism against Alpha-1B adrenergic receptor using phenylephrine (PE) challenge in rat spleen; format: functional, tissue-based; conditions: read-out: pA2 (converted); method in brief: as §1
T3 sequence (P15823 whole entry): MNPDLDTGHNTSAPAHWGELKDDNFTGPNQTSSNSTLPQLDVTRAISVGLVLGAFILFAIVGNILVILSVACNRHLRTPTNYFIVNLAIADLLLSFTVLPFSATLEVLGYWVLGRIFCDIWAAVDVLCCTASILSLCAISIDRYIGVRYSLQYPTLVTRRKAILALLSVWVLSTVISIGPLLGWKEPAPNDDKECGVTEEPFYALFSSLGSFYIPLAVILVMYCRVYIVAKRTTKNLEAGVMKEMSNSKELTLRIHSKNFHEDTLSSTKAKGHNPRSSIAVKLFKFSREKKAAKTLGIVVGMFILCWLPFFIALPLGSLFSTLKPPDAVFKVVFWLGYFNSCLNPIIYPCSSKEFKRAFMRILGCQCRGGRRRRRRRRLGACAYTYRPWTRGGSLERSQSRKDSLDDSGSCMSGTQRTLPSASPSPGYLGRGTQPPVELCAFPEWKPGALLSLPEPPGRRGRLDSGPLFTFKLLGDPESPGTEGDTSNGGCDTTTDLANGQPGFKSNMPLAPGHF

[5] = target: Beta-1 adrenergic receptor (Homo sapiens, UniProt P08588); assay: Binding affinity against Beta-1 adrenergic receptor using [3H]DHA as radioligand
Sequence of Beta-1 adrenergic receptor (P08588 whole entry): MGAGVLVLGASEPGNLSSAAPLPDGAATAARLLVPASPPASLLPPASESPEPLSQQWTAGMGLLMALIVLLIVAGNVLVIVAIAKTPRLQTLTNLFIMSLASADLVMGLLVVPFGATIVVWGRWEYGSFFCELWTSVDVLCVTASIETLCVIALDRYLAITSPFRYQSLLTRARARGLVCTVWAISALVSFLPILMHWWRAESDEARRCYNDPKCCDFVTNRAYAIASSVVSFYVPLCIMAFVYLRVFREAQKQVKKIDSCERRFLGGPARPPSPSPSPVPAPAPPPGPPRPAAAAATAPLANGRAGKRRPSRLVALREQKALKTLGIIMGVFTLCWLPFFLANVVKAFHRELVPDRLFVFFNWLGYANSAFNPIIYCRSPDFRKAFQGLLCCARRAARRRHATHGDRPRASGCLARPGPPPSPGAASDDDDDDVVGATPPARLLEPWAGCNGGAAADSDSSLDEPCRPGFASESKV

[6] = target: T4, Alpha-2A adrenergic receptor (Homo sapiens, UniProt P08913); assay: Binding affinity against human adrenergic receptor subtype Alpha-2A adrenergic receptor using [3H]rauwolscine as radioligand
T4 sequence (P08913 whole entry): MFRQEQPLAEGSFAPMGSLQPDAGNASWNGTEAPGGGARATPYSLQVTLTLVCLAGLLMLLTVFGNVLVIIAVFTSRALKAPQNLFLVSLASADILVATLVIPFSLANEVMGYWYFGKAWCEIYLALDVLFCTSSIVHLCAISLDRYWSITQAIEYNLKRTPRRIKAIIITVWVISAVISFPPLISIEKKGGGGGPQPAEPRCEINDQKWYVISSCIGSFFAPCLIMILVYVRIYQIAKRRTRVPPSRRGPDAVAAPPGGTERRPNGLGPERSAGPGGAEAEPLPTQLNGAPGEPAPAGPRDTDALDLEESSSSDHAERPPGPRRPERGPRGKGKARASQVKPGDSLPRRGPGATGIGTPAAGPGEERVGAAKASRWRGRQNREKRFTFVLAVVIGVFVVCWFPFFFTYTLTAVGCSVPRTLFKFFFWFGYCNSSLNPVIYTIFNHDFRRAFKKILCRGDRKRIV

[7] = target: T5, Alpha-1B adrenergic receptor (Homo sapiens, UniProt P35368); assay: Binding affinity against human adrenergic receptor subtype Alpha-1B adrenergic receptor using [3H]prazosin as radioligand
T5 sequence (P35368 whole entry): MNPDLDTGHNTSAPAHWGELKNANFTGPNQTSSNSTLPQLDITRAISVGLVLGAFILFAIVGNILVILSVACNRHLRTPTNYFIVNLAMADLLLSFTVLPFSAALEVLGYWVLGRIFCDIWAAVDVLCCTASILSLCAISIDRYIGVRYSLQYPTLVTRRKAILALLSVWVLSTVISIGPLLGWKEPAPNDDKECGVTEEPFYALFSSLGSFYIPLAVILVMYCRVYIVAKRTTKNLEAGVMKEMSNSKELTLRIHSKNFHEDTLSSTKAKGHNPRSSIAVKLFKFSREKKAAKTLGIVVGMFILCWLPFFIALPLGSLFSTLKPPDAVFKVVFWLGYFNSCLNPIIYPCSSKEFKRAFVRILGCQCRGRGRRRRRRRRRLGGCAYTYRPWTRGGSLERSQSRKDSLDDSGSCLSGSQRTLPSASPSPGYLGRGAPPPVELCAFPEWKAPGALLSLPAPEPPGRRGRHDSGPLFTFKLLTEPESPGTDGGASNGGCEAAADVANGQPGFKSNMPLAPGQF

[8] = target: T6, Alpha-2C adrenergic receptor (Homo sapiens, UniProt P18825); assay: Binding affinity against human Alpha-2C adrenergic receptor using [3H]rauwolscine as radioligand
T6 sequence (P18825 whole entry): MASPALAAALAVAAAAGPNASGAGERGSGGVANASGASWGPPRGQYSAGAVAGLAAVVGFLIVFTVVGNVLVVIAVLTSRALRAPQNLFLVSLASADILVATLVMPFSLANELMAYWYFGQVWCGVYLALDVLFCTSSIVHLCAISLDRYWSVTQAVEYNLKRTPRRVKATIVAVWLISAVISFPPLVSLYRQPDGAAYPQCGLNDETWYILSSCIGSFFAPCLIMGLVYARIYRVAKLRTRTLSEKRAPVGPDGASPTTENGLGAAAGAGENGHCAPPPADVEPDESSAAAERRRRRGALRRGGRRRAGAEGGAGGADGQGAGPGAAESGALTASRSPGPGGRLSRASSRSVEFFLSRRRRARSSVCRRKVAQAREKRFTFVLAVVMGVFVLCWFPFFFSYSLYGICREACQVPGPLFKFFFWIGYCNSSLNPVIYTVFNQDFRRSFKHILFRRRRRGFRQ

[9] = target: T7, Alpha-2B adrenergic receptor (Rattus norvegicus, UniProt P19328); assay: Binding affinity against rat Alpha-2B adrenergic receptor using [3H]rauwolscine as radioligand
T7 sequence (P19328 whole entry): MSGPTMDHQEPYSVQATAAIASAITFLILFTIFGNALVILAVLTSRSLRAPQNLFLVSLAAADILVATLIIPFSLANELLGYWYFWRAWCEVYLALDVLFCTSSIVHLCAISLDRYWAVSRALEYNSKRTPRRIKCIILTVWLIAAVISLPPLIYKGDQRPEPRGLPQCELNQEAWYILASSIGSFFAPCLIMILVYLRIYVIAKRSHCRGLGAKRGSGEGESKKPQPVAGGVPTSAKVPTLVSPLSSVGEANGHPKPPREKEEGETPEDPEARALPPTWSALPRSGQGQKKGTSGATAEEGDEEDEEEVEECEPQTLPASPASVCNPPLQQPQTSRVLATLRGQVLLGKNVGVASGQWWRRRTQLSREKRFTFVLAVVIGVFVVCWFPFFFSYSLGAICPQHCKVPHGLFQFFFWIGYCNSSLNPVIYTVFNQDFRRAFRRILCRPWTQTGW

[10] = target: Beta-2 adrenergic receptor (Homo sapiens, UniProt P07550); assay: Binding affinity against adrenergic receptor subtype Beta-2 adrenergic receptor using [3H]DHA as radioligand
Sequence of Beta-2 adrenergic receptor (P07550 whole entry): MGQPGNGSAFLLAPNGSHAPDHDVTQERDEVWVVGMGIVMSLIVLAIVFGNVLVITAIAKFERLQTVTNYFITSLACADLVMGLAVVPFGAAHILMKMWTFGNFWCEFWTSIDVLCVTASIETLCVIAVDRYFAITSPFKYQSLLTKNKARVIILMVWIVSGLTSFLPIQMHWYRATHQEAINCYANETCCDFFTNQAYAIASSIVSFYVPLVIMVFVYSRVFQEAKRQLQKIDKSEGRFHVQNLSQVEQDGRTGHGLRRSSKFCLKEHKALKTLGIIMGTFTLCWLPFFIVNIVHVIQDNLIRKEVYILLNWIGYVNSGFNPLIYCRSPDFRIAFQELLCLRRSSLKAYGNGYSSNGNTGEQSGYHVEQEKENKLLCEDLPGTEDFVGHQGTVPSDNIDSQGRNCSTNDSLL

[11] = target: D(1A) dopamine receptor (Mus musculus, UniProt Q61616); assay: Binding affinity against Dopamine receptor D1 using [3H]SCH-23390 as radioligand
Sequence of D(1A) dopamine receptor (Q61616 whole entry): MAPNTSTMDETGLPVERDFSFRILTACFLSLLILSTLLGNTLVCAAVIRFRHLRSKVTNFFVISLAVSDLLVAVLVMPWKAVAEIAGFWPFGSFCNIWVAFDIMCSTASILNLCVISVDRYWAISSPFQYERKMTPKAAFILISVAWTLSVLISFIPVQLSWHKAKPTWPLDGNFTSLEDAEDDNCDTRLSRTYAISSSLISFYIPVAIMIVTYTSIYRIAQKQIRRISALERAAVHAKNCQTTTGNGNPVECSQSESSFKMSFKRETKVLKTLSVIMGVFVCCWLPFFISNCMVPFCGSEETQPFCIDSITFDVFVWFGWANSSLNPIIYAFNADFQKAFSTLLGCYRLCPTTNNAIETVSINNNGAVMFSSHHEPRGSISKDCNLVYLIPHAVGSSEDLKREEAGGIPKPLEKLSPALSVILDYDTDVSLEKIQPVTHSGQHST

[12] = target: D(2) dopamine receptor (Homo sapiens, UniProt P14416); assay: Binding affinity against Dopamine receptor D2 using [3H]spiroperidol as radioligand
Sequence of D(2) dopamine receptor (P14416 whole entry): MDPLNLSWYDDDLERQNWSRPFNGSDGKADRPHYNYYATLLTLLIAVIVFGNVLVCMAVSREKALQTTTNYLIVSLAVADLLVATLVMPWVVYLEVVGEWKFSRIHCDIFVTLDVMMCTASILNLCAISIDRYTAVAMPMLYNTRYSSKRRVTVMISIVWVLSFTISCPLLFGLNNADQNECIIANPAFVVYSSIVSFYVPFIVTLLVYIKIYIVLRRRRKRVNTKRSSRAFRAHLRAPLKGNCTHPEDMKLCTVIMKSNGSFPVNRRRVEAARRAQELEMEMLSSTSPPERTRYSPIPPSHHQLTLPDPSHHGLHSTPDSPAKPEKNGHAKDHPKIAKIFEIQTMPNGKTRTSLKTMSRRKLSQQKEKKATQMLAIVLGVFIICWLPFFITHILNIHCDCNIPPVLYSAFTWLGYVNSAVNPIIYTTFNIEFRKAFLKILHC

[13] = target: T8, Alpha-1D adrenergic receptor (Homo sapiens, UniProt P25100); assay: Binding affinity against human adrenergic receptor subtype Alpha-1D adrenergic receptor using [3H]prazosin as radioligand
T8 sequence (P25100 whole entry): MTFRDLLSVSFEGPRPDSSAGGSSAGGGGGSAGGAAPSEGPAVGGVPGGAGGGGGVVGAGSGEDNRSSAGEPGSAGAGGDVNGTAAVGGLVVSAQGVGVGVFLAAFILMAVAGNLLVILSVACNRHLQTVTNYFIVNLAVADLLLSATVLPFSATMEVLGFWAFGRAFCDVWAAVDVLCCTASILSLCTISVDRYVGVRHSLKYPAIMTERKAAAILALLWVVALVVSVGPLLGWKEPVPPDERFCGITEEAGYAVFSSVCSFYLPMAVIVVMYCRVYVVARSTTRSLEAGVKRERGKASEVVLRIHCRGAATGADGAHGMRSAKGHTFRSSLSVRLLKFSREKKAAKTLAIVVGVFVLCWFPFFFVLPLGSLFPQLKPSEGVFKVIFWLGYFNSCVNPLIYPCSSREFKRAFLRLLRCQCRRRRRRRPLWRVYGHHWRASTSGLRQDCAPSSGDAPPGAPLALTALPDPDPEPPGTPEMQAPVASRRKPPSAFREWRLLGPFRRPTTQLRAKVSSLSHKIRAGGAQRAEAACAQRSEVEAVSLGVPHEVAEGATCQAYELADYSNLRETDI

[14] = system: Rattus norvegicus; assay: Compound was tested for selectivity in a challenge spontaneously hypertensive rat (SHR) model using an ascending iv dose paradigm

Ki [1] [µM] | Ki [2] [nM] | Kb [3] [nM] | Kb [4] [nM] | Ki [5] [µM] | Ki [6] [nM] | Ki [7] [nM] | Ki [8] [nM] | Ki [9] [nM] | Ki [10] [µM] | Ki [11] [nM] | Ki [12] [nM] | Ki [13] [nM] | SMILES | pED50 [14]
3.38 | 83 | 0.776 | 12.9 | 10.6 | 94.9 | 6.95 | 16.6 | 13.1 | 3.87 | 717 | 19.7 | 0.97 | COc1cccc2c1CC[C@H]1CN(CCn3c(=O)[nH]c4c(sc5cccnc54)c3=O)C[C@@H]21 | 5.33
– | – | – | 0.204 | – | 13.4 | 0.61 | 7.9 | 6.8 | – | – | – | 0.058 | CCOc1ccccc1OCCN[C@H](C)Cc1ccc(OC)c(S(N)(=O)=O)c1 [TAMSULOSIN] | 7.33
– | – | – | – | – | 1500 | – | – | 7.7 | – | – | – | 0.85 | COc1cc2nc(N3CCN(C(=O)C4CCCO4)CC3)nc(N)c2cc1OC (stereo not given) [TERAZOSIN] | 6.64
